Test results taken from BindingDB's records for doi:10.1016/j.bmc.2019.02.023 (Wesleyan University, 2019).

The molecules below were run against Beta-lactamase (Enterobacter cloacae, UniProt P05364) (assay: Irreversible inhibition of Enterobacter cloacae P99 beta-lactamase using cephalothin as substrate by spectrophotometric analysis). Details: read-out: kon (M-1-s-1).
Procedure, shortened: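 P99 class C β-lactamase (stock concentration by A280, ε 7.1 x 10⁴ M⁻¹cm⁻¹) incubated with inhibitor in 20 mM MOPS pH 7.5, 0.1% BSA, 25 °C. Aliquots diluted 1:50 into 300 μM cephalothin; initial rates followed at 270 nm over time. Titration: 150 nM enzyme with 0–2.0 μM inhibitor to end-point. Time-course and titration data fitted jointly to Scheme 2, k2 fixed at 100 s⁻¹, giving k1, k2/k3 and k_i.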

Beta-lactamase, sequence (P05364 whole entry): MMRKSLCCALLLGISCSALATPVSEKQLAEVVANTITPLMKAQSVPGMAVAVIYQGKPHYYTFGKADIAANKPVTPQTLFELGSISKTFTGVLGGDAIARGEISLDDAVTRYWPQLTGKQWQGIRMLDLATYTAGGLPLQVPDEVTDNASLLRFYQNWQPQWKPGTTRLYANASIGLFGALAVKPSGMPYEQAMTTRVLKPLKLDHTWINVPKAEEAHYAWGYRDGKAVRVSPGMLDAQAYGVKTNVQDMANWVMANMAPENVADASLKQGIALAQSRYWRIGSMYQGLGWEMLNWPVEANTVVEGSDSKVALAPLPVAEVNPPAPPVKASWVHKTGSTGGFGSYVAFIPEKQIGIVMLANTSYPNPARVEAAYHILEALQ

Point of comparison: `CCCCOC(=O)NOC(=O)Oc1ccccc1`, kon 1100 M⁻¹ s⁻¹. Against it:
- O=C(NOC(=O)Oc1ccccc1)OCc1ccccc1 — 1.8-fold higher, 2000 M⁻¹ s⁻¹
- O=C(NOC(=O)Oc1ccccc1)OCCc1ccccc1 — within 1.5-fold, 1400 M⁻¹ s⁻¹
- N[C@H](CCCOC(=O)NOC(=O)Oc1ccccc1)C(=O)O — 15-fold higher, 16000 M⁻¹ s⁻¹
- O=C(O)CCCCOC(=O)NOC(=O)Oc1ccccc1 — 7.7-fold higher, 8500 M⁻¹ s⁻¹
